According to ChEMBL document CHEMBL1157676, “Carboxymethylated-kappa-casein: a convenient tool for the identification of polyphenolic inhibitors of amyloid fibril formation” (Bioorg Med Chem, 2010):
Activity calls are given as the source filed them. The rule behind the calls is not given here.

Tests used:
[1] = Inhibition of reduced carboxymethylated kappa-casein fibril formation assessed as formation of shorter and stunted fibrils by transmission electron microscopy
[2] = Inhibition of reduced carboxymethylated kappa-casein fibril formation at 50 ug/mL measured every 5 mins after 1000 mins by thioflavin T staining-based binding assay
In short: (§1)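 RCM-κ-CN (0.5 mg/mL final) in 50 mM sodium phosphate pH 7.2 with 10 µM ThT and test compound (final DMSO ≤1%), incubated at 37 °C unshaken in sealed plates. Fluorescence (ex 440/em 490 nm) was read every 5 min for 1000 min. %FFi = 100×(ΔFc−ΔFs)/ΔFc versus a 1% DMSO control. Duplicates.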

[3] = Inhibition of reduced carboxymethylated kappa-casein fibril formation measured every 5 mins after 1000 mins by thioflavin T staining-based binding assay
In short: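 RCM-κ-CN fibrillation (0.5 mg/mL) at 37 °C, pH 7.2 phosphate (50 mM), 10 µM ThT, no shaking. ThT fluorescence 440/490 nm was read every 5 min over 1000 min. Duplicate samples. The positive control IC50 is the mean of four batches.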

[4] = Inhibition of reduced carboxymethylated kappa-casein fibril formation at 5 ug/mL measured every 5 mins after 1000 mins by thioflavin T staining-based binding assay
In short: as §1

[5] = Inhibition of reduced carboxymethylated kappa-casein fibril formation at 12.5 ug/mL measured every 5 mins after 1000 mins by thioflavin T staining-based binding assay
In short: as §1

[6] = Inhibition of reduced carboxymethylated kappa-casein fibril formation at 100 ug/mL measured every 5 mins after 1000 mins by thioflavin T staining-based binding assay
In short: as §1

[7] = Inhibition of beta amyloid (1 to 42) fibril formation at 50 ug/mL by thioflavin T staining-based binding assay
[8] = Inhibition of beta amyloid (1 to 42) fibril formation by thioflavin T staining-based binding assay
[9] = Inhibition of beta amyloid (1 to 40) fibril formation by thioflavin T staining-based binding assay
[10] = Inhibition of beta amyloid (1 to 40) fibril formation
[11] = Selectivity ratio of IC50 for reduced carboxymethylated kappa-casein fibril formation to IC50 for beta amyloid (1 to 42) fibril formation
[12] = Selectivity ratio of IC50 for reduced carboxymethylated kappa-casein fibril formation to IC50 for beta amyloid (1 to 40) fibril formation
[13] = Inhibition of beta amyloid (1 to 42) fibril formation
[14] = Inhibition of beta amyloid (1 to 40) fibril formation after 24 hrs by fluorimetry
[15] = Inhibition of reduced carboxymethylated kappa-casein fibril formation at 17 ug/mL measured every 5 mins after 1000 mins by thioflavin T staining-based binding assay
In short: as §1

SMILES | inhibition [1] | inhibition [2] [%] | IC50 [3] [nM] | IC50 [8] [nM] | IC50 [9] [nM] | other results
CC(=O)Oc1cc(OC(C)=O)c2c(=O)c(OC(C)=O)c(-c3ccc(OC(C)=O)c(OC(C)=O)c3)oc2c1 | Active | 90 | 6800 | – | – | –
CO/C(=C\c1ccc(OC)c(OC)c1)C(=O)c1c(O)cc(OC)cc1OC | – | 35 | – | – | – | –
COc1ccc(-c2coc3cc(O)cc(O)c3c2=O)cc1 | – | – | – | – | – | inhibition [4]: 0%
COc1ccc2c(=O)c(O)c(-c3cc(OC)c(OC)cc3CO)oc2c1 | – | – | – | – | – | inhibition [5]: 0%
O=c1c(O)c(-c2ccc(O)cc2)oc2cc(O)ccc12 | – | – | – | – | – | inhibition [4]: 0%
Oc1ccc([C@H]2Oc3cc(O)cc(O)c3C[C@H]2O)cc1 | – | – | – | – | – | inhibition [6]: 17%
O=C1c2c(O)cc(O)cc2O[C@H](c2ccc(O)c(O)c2)[C@H]1O [(+)-TAXIFOLIN] | – | 84 | 40100 | – | – | inhibition [7]: 57%
Oc1cc(O)c2c(c1)O[C@H](c1ccc(O)c(O)c1)[C@H](O)C2 [(-)-EPICATECHIN] | – | 7 | – | 5600 | 2800 | –
COc1ccc(-c2coc3cc(O)ccc3c2=O)cc1O [CALYCOSIN] | – | – | – | – | – | IC50 [10]: Not Active; inhibition [4]: 1%
Oc1cc(O)c2c(c1)O[C@H](c1ccc(O)c(O)c1)[C@@H](O)C2 [CIANIDANOL] | – | 0 | – | 5300 | 2900 | –
O=c1c(-c2ccc(O)cc2)coc2cc(O)ccc12 [DAIDZEIN] | – | 25 | – | – | – | IC50 [10]: Active
O=C(O[C@@H]1Cc2c(O)cc(O)cc2O[C@@H]1c1cc(O)c(O)c(O)c1)c1cc(O)c(O)c(O)c1 [EPIGALOCATECHIN GALLATE] | – | 100 | 3700 | – | – | Ratio IC50 [11]: 10; IC50 ([10]; read-out: IC50): 180 nM; inhibition [7]: 100%; Ratio IC50 [12]: 20
O=c1c(O)c(-c2ccccc2)oc2cc(O)cc(O)c12 [GALANGIN] | Active | 68 | 61000 | – | – | IC50 [10]: Not Active
O=c1c(-c2ccc(O)cc2)coc2cc(O)cc(O)c12 [GENISTEIN] | – | 95 | 190000 | – | – | IC50 [10]: Active; inhibition [7]: 43%
O=c1c(O)c(-c2ccc(O)cc2)oc2cc(O)cc(O)c12 [KAEMPFEROL] | Active | 86 | 33000 | 3200 | 1700 | Ratio IC50 [11]: 10; Ratio IC50 [12]: 20
O=c1c(O)c(-c2ccc(O)cc2O)oc2cc(O)cc(O)c12 [MORIN] | – | 99 | 49500 | 670 | 240 | Ratio IC50 [11]: 74; inhibition [7]: 94%; Ratio IC50 [12]: 206
O=c1c(O)c(-c2cc(O)c(O)c(O)c2)oc2cc(O)cc(O)c12 [MYRICETIN] | Active | – | – | 400 | 290 | IC50 ([10]; read-out: IC50): 200 nM; IC50 [13]: 340 nM; IC50 [14]: 900 nM; inhibition [15]: 92%
O=c1c(O)c(-c2ccc(O)c(O)c2)oc2cc(O)cc(O)c12 [QUERCETIN] | Active | 84 | 13600 | 720 | 240 | Ratio IC50 [11]: 10; inhibition [7]: 95%; Ratio IC50 [12]: 20
O=c1c(O)c(-c2cc(O)c(O)c(O)c2)oc2cc(O)ccc12 [ROBINETIN] | Active | – | 13900 | – | – | inhibition [4]: 89%
